Common to all, as to format: functional, organism-based
Test [1] deals with Plasmodium falciparum. Nature of the test: Antimalarial activity against chloroquine-sensitive Plasmodium falciparum 3D7 by hypoxanthine uptake. Put shortly: (§1)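 Synchronous parasites diluted in A-positive human erythrocytes with RPMI 1640 + 10% human serum, 25 mM HEPES, 25 mM NaHCO₃, to 0.2 parasitemia and 1.5 hematocrit. Added to wells predosed with drug, 0.06 to 200 µM in triplicate. 1 µCi [³H]hypoxanthine per well, 42 h at 37 °C. Incorporated radioactivity counted by scintillation. IC50 from non-linear regression of log-dose/response versus drug-free controls.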

In test [2] the test system is Plasmodium falciparum. Nature of the test: Antimalarial activity against chloroquine-resistant Plasmodium falciparum W2 by hypoxanthine uptake. The method in brief: as §1
In test [3] the test system is Plasmodium falciparum. Nature of the test: Antimalarial activity against chloroquine-resistant Plasmodium falciparum FCR3 by hypoxanthine uptake. Put shortly: as §1
The subject of test [4] is Plasmodium falciparum. Kind of test: Antimalarial activity against chloroquine-resistant Plasmodium falciparum Bre1 by hypoxanthine uptake. Put shortly:
as §1

With `COc1ccc2nc3cc(Cl)ccc3c(NCCCCCCNC(=O)CCN)c2c1`, the IC50 in test [1] was found to be 910 nM; in test [2] it was 1250 nM; in test [3], 1250 nM; in test [4], 1260 nM.

As for `COc1ccc2nc3cc(Cl)ccc3c(NCCCCCCNC(=O)CCCNC(=O)CN)c2c1`, the IC50 in test [1] was 890 nM; in test [2] it was 830 nM; in test [3], 810 nM; in test [4], 620 nM.

Regarding `COc1ccc2nc3cc(Cl)ccc3c(NCCCCCCN)c2c1`, the IC50 is 130 nM in test [1], 180 nM in test [2], 200 nM in test [3] and 170 nM in test [4].

`COc1ccc2nc3cc(Cl)ccc3c(NCCCCCCNC(=O)CCCN)c2c1`: the IC50 in test [1] came out at 190 nM; in test [2], 570 nM; in test [3], 540 nM; in test [4], 180 nM.

Regarding `N=C(N)NCCCC(N)C(=O)NCC(=O)NCCCCCCNC(=O)c1c2ccccc2nc2ccccc12` (configuration not stated), the IC50 came to 42000 nM in test [1], 43600 nM in test [2], 42500 nM in test [3] and 47600 nM in test [4].

In the case of `N=C(N)NCCCC(N)C(=O)NCC(=O)NCCCCCCCC(=O)Nc1c2ccccc2nc2ccccc12` (configuration not stated), the half-inhibitory concentration (IC50) was 27100 nM in test [1], 30500 nM in test [2], 27200 nM in test [3] and 28700 nM in test [4].

Consider `COc1ccc2nc3cc(Cl)ccc3c(NCCCCCCNC(=O)CCNC(=O)CCNC(=O)C(N)CCCNC(=N)N)c2c1` (configuration not stated), for which the IC50 amounted to 3320 nM in test [1], 940 nM in test [2], 860 nM in test [3] and 860 nM in test [4].

As to `COc1ccc2nc3cc(Cl)ccc3c(NCCCCCCNC(=O)CCCNC(=O)CNC(=O)C(N)CCCNC(=N)N)c2c1` (configuration not stated), the IC50 was 840 nM in test [1], 820 nM in test [2], 670 nM in test [3] and 500 nM in test [4].
